# ChEMBL document CHEMBL1143122, “Novel analogs of D-e-MAPP and B13. Part 1: synthesis and evaluation as potential anticancer agents” (Bioorg Med Chem, 2008)
# Assays:
# [1] = test system: SF-268; experiment: Antiproliferative activity against human SF268 cells after 48 hrs; assay type: functional; details: SF-268, 48 h
# Summary of the method: (§1)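 NCI 60-cell screen. Cells were grown in RPMI 1640 with 5% FBS and 2 mM L-glutamine, then plated at 5,000–40,000 cells/well according to doubling time and preincubated for 24 h at 37 °C in 5% CO2. Compounds were dissolved in DMSO at 400× the top final concentration and tested at five 10-fold dilutions from 10−4 to 10−8 M for 48 h. Growth was read spectrophotometrically; GI50 is 50% net protein reduction.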
# [2] = test system: NCI-H23; experiment: Antiproliferative activity against human NCI-H23 cells after 48 hrs; assay type: functional; details: NCI-H23, 48 h; summary of the method: as §1
# [3] = test system: NCI-H226; experiment: Antiproliferative activity against human NCI-H226 cells after 48 hrs; assay type: functional; details: NCI-H226, 48 h; summary of the method: as §1
# [4] = test system: MDA-MB-435; experiment: Antiproliferative activity against human MDA-MB-435 cells after 48 hrs; assay type: functional; details: Homo sapiens, MDA-MB-435, 48 h; summary of the method: as §1
# [5] = test system: OVCAR-8; experiment: Antiproliferative activity against human OVCAR8 cells after 48 hrs; assay type: functional; details: OVCAR-8, 48 h; summary of the method: as §1
# [6] = test system: RPMI-8226; experiment: Antiproliferative activity against human RPMI8226 cells after 48 hrs; assay type: functional; details: RPMI-8226, 48 h; summary of the method: as §1
# [7] = test system: Hs-578T; experiment: Antiproliferative activity against human HS578T cells after 48 hrs; assay type: functional; summary of the method: as §1
# [8] = test system: Malme-3M; experiment: Antiproliferative activity against human MALME3M cells after 48 hrs; assay type: functional; summary of the method: as §1
# [9] = test system: OVCAR-3; experiment: Antiproliferative activity against human OVCAR-3 cells after 48 hrs; assay type: functional; details: OVCAR-3, 48 h; summary of the method: as §1
# [10] = test system: HCC 2998; experiment: Antiproliferative activity against human HCC2998 cells after 48 hrs; assay type: functional; details: HCC 2998, 48 h; summary of the method: as §1
# [11] = test system: HCT-116; experiment: Antiproliferative activity against human HCT116 cells after 48 hrs; assay type: functional; details: HCT-116, 48 h; summary of the method: as §1
# [12] = test system: K562; experiment: Antiproliferative activity against human K562 cells after 48 hrs; assay type: functional; details: K562, 48 h; summary of the method: as §1
# [13] = test system: U-251; experiment: Antiproliferative activity against human U251 cells after 48 hrs; assay type: functional; details: U-251, 48 h
# Summary of the method: (§2)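 NCI 60-cell-line screen. Lines grown in RPMI 1640 with 5% fetal bovine serum and 2 mM L-glutamine, plated at 5,000–40,000 cells/well according to doubling time, left 24 h at 37 °C in 5% CO2. Drug stocks in DMSO at 400-fold the top final concentration. Five 10-fold dilutions, 10−4 to 10−8 M, incubated 48 h. Growth read spectrophotometrically as net protein; GI50 taken as 50% reduction.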
# [14] = test system: MCF7; experiment: Drug level in human MCF7 cells at 10 uM per 10^6 cells after 0.5 hrs; assay type: ADME, cell-based; details: mcf7, 0.5 h
# Summary of the method: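 MCF7 cells kept in RPMI 1640 with 10% fetal calf serum at 37 °C, 5% CO2, then treated with 10 μM analog. Intracellular analog measured over time by HPLC-MS in positive-ion MRM mode. Quantified against calibration curves made by spiking an artificial matrix with standards plus internal standard, using analyte/IS peak-area ratios and linear regression. Reported as pmol per 1×10^6 cells.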
# [15] = test system: ACHN; experiment: Antiproliferative activity against human ACHN cells after 48 hrs; assay type: functional; summary of the method: as §1
# [16] = test system: OVCAR-4; experiment: Antiproliferative activity against human OVCAR4 cells after 48 hrs; assay type: functional; details: OVCAR-4, 48 h; summary of the method: as §1
# [17] = test system: BT-549; experiment: Antiproliferative activity against human BT549 cells after 48 hrs; assay type: functional; details: BT-549, 48 h; summary of the method: as §1
# [18] = test system: RXF 393; experiment: Antiproliferative activity against human RXF393 cells after 48 hrs; assay type: functional; details: RXF 393, 48 h; summary of the method: as §1
# [19] = test system: COLO 205; experiment: Antiproliferative activity against human COLO205 cells after 48 hrs; assay type: functional; details: COLO 205, 48 h; summary of the method: as §1
# [20] = test system: NCI-H522; experiment: Antiproliferative activity against human NCI-H522 cells after 48 hrs; assay type: functional; details: NCI-H522, 48 h; summary of the method: as §1
# [21] = test system: SW-620; experiment: Antiproliferative activity against human SW620 cells after 48 hrs; assay type: functional; details: SW-620, 48 h; summary of the method: as §2
# [22] = test system: OVCAR-5; experiment: Antiproliferative activity against human OVCAR5 cells after 48 hrs; assay type: functional; details: OVCAR-5, 48 h; summary of the method: as §1
# [23] = test system: MCF7; experiment: Antiproliferative activity against human MCF7 cells after 48 hrs; assay type: functional, cell-based; details: MCF7, 48 h
# [24] = test system: A549; experiment: Antiproliferative activity against human A549 cells after 48 hrs; assay type: functional; details: A549, 48 h; summary of the method: as §1
# [25] = test system: SNB-75; experiment: Antiproliferative activity against human SNB75 cells after 48 hrs; assay type: functional; details: SNB-75, 48 h; summary of the method: as §1
# [26] = Antiproliferative activity against human […] cells after 48 hrs; assay type: functional; summary of the method: as §1
# [27] = test system: SK-MEL-5; experiment: Antiproliferative activity against human SKMEL5 cells after 48 hrs; assay type: functional; details: SK-MEL-5, 48 h, read-out: Log LC50 (the source's name) (converted); summary of the method: as §1
# [28] = test system: CCRF-CEM; experiment: Antiproliferative activity against human CCRF-CEM cells after 48 hrs; assay type: functional; summary of the method: as §1
# [29] = test system: SF-539; experiment: Antiproliferative activity against human SF539 cells after 48 hrs; assay type: functional; details: SF-539, 48 h; summary of the method: as §1
# [30] = read-out: Log LC50 (the source's name) (converted)
smiles,measurement,setting,value
CCCCCCCCCCCCCCN[C@H](C)[C@@H](O)c1ccccc1.Cl,GI50,[1],1780 nM
same,LC50,[1],6.76 µM
same,TGI,[1]; read-out: Log TGI (converted),3.47 µM
same,GI50,[2],2140 nM
same,CC50,[2]; [30],7.94 µM
same,TGI,[2]; read-out: Log TGI (converted),4.07 µM
same,GI50,[3],1860 nM
same,CC50,[3]; [30],7.08 µM
same,TGI,[3]; read-out: Log TGI (converted),3.63 µM
same,GI50,[4],1780 nM
same,LC50,[4],5.62 µM
same,TGI,[4]; read-out: Log TGI (converted),3.16 µM
same,GI50,[5],1820 nM
same,TGI,[5]; read-out: Log TGI (converted),3.8 µM
same,GI50,[6],3.39 µM
same,CC50,[6]; [30],7.24 µM
same,TGI,[6]; read-out: Log TGI (converted),3.63 µM
same,GI50,[7],2510 nM
same,LC50,[7],46.8 µM
same,TGI,[7]; read-out: Log TGI (converted),5.5 µM
same,GI50,[8],1950 nM
same,LC50,[8],6.03 µM
same,TGI,[8]; read-out: Log TGI (converted),3.39 µM
same,GI50,[9],1740 nM
same,LC50,[9],6.03 µM
same,TGI,[9]; read-out: Log TGI (converted),3.24 µM
same,GI50,[10],1860 nM
same,CC50,[10]; [30],6.46 µM
same,TGI,[10]; read-out: Log TGI (converted),3.47 µM
same,GI50,[11],1860 nM
same,LC50,[11],5.75 µM
same,TGI,[11]; read-out: Log TGI (converted),3.24 µM
same,GI50,[12],1410 nM
same,LC50,[12],5.62 µM
same,TGI,[12]; read-out: Log TGI (converted),2820 nM
same,GI50,[13],1860 nM
same,CC50,[13]; [30],5.89 µM
same,TGI,[13]; read-out: Log TGI (converted),3.31 µM
same,Drug uptake,[14],3600 pmol
same,GI50,[15],1860 nM
same,CC50,[15]; [30],5.89 µM
same,TGI,[15]; read-out: Log TGI (converted),3.31 µM
same,GI50,[16],2140 nM
same,LC50,[16],6.76 µM
same,TGI,[16]; read-out: Log TGI (converted),3.8 µM
same,GI50,[17],1120 nM
same,LC50,[17],5.01 µM
same,TGI,[17]; read-out: Log TGI (converted),2400 nM
same,GI50,[18],1380 nM
same,CC50,[18]; [30],5.5 µM
same,TGI,[18]; read-out: Log TGI (converted),2750 nM
same,GI50,[19],1910 nM
same,CC50,[19]; [30],6.17 µM
same,TGI,[19]; read-out: Log TGI (converted),3.39 µM
same,GI50,[20],1910 nM
same,CC50,[20]; [30],6.61 µM
same,TGI,[20]; read-out: Log TGI (converted),3.55 µM
same,GI50,[21],2140 nM
same,LC50 (concentration killing 50% of cells),[21],7.94 µM
same,TGI,[21]; read-out: Log TGI (converted),4.17 µM
same,GI50,[22],2000 nM
same,CC50,[22]; [30],6.17 µM
same,TGI,[22]; read-out: Log TGI (converted),3.47 µM
same,IC50,[23],3.5 µM
same,GI50,[24],1740 nM
same,CC50,[24]; [30],6.31 µM
same,TGI,[24]; read-out: Log TGI (converted),3.31 µM
same,GI50,[25],2090 nM
same,CC50,[25]; [30],7.08 µM
same,TGI,[25]; read-out: Log TGI (converted),3.89 µM
same,GI50,[26],1620 nM
same,LC50,[26],6.03 µM
same,TGI,[26]; read-out: Log TGI (converted),3.09 µM
same,CC50,[27],100 µM
same,GI50,[28],1450 nM
same,CC50,[28]; [30],7.59 µM
same,TGI,[28]; read-out: Log TGI (converted),3.31 µM
same,GI50,[29],1350 nM
same,LC50,[29],5.5 µM
same,TGI,[29]; read-out: Log TGI (converted),2690 nM
